Data on 13 compounds can be found in ChEMBL document CHEMBL1154870, “Synthesis of tropolone derivatives and evaluation of their in vitro neuroprotective activity” (Eur J Med Chem, 2010).

The test system of assay [1] is HT-22. Briefly: Ratio of beta-thujaplicin EC50 to drug EC50 for mouse HT22 cells.
The subject of assay [2] is HT-22. Briefly: Neuroprotective activity against glutamate-mediated oxidative stress-induced cell death in mouse HT22 cells assessed as survival after 24 hrs by MTT assay. The class given is functional, cell-based. In outline:
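HT22 cells seeded at 4000/well in DMEM-Hepes-GlutaMAX with 10% FBS. After 24 h, 5 mM glutamate was added with or without test compound in fresh medium for 24 h. Viability was read by MTT formazan (OD 550 minus 670 nm), with DMSO vehicle controls. EC50 was the concentration keeping glutamate-exposed viability at 50% of unexposed cells. Mean ± SEM, ≥3 independent experiments.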
(In general: Tetrazolium assays rely on reduction of a dye to a coloured formazan, in cell work by metabolically active cells.)

Assay [3] relates to HT-22. Briefly: Neuroprotective activity against glutamate-mediated oxidative stress-induced cell death in mouse HT22 cells assessed as survival at 10 uM after 24 hrs by MTT assay. The assay is classed as functional. In outline: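 HT22 mouse hippocampal cells seeded at 4000/well in DMEM-Hepes-GlutaMAX with 10% FBS; after 24 h, challenged with 5 mM glutamate plus test compound in fresh medium for 24 h. MTT formazan read as dOD 550–670 nm. % neuroprotection = (CD_vehicle − CD_compound)/CD_vehicle; efficacy classed full/partial/weak as 67–100, 34–66, ≤33%. Mean of ≥3 independent experiments.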

Broadly, the EC50 is the concentration giving half of the maximal effect. In the case of `O=c1c(O)ccccc1CN1CCOCC1`, in the assay with HT-22 [1], the “Ratio EC50” value was under 0.5. Further, the 50% effective concentration (EC50) with HT-22 [2] (Mus musculus, HT-22, 24 h) is over 10000 nM.

`COc1cc(C(C)C)ccc(Cn2cc(Cc3ccccc3)nn2)c1=O`: in the assay on HT-22 [3], the Efficacy came to 30%. The “Ratio EC50” value with HT-22 [1] is listed as under 0.5. Besides, in the assay with HT-22 [2] (Mus musculus, HT-22, 24 h), the EC50 was over 10000 nM.

On to `CC(C)c1ccc(CN2CCOCC2)c(=O)c(O)c1`, for which, in the assay with HT-22 [3], the Efficacy was determined as 87%. In addition, in the assay on HT-22 [1], the “Ratio EC50” value is listed as 1.9. In the assay with HT-22 [2] (Mus musculus, HT-22, 24 h), the EC50 is 2560 nM.

`COc1cc(C(C)C)ccc(COc2ccccn2)c1=O`: in the assay with HT-22 [1], the “Ratio EC50” value is reported as under 0.5. Also, in the assay on HT-22 [2] (Mus musculus, HT-22, 24 h), the EC50 was over 10000 nM.

Consider `CCOC(=O)N1CCN(Cc2ccc(C(C)C)cc(O)c2=O)CC1`, for which the Efficacy in the assay with HT-22 [3] amounted to 88%. For the same compound, in the assay with HT-22 [1], the “Ratio EC50” value is recorded as 3.4. The EC50 in the assay on HT-22 [2] (Mus musculus, HT-22, 24 h) was determined as 1400 nM.

Turning to `CC(C)c1ccc(CN2CCN(c3ccc([N+](=O)[O-])cc3)CC2)c(=O)c(O)c1`, the Efficacy in the assay with HT-22 [3] is given as 91%. Moreover, the “Ratio EC50” value in the assay with HT-22 [1] came out at 2.8. For the same compound, in the assay with HT-22 [2] (Mus musculus, HT-22, 24 h), the EC50 came to 1700 nM.

Turning to `CC(C)c1ccc(CN2CCN(Cc3ccc([N+](=O)[O-])cc3)CC2)c(=O)c(O)c1`, the Efficacy with HT-22 [3] amounted to 100%. Further, the “Ratio EC50” value in the assay on HT-22 [1] is 5. Also, in the assay with HT-22 [2] (Mus musculus, HT-22, 24 h), the EC50 is 960 nM.

With `Cc1c(C)c2c(c(C)c1O)CCC(C)(C(=O)N1CCN(Cc3ccc(C(C)C)cc(O)c3=O)CC1)O2` (configuration not stated), the Efficacy in the assay on HT-22 [3] came to 62%. The “Ratio EC50” value in the assay on HT-22 [1] is listed as 60. Also, the EC50 with HT-22 [2] (Mus musculus, HT-22, 24 h) was determined as 80 nM.

Consider `Cc1c(C)c2c(c(C)c1O)CCC(C)(C(=O)NCCN1CCN(Cc3ccc(C(C)C)cc(O)c3=O)CC1)O2` (configuration not stated), for which the Efficacy in the assay on HT-22 [3] is 89%. The “Ratio EC50” value in the assay on HT-22 [1] was found to be 53. Further, in the assay on HT-22 [2] (Mus musculus, HT-22, 24 h), the EC50 came to 90 nM.

Turning to `CC(C)c1ccc(CN2CCN(Cc3ccc(C(C)C)cc(O)c3=O)CC2)c(=O)c(O)c1`, in the assay with HT-22 [2] (Mus musculus, HT-22, 24 h), the EC50 is 920 nM.

Regarding `CC(C)c1cccc(=O)c(O)c1` [HINOKITIOL], the Efficacy with HT-22 [3] stood at 62%. Moreover, the “Ratio EC50” value with HT-22 [1] amounted to 1. Besides, the EC50 in the assay with HT-22 [2] (Mus musculus, HT-22, 24 h) was determined as 4800 nM.

As to `O=c1cccccc1O` [TROPOLONE], the “Ratio EC50” value with HT-22 [1] is reported as under 0.5. Further, in the assay with HT-22 [2] (Mus musculus, HT-22, 24 h), the EC50 was over 10000 nM.

VITAMIN E: the EC50 with HT-22 [2] (ht-22) was determined as 200 nM.
